Results reported in ChEMBL document CHEMBL3813698, “Hydrophobic substituents increase the potency of salacinol, a potent α-glucosidase inhibitor from Ayurvedic traditional medicine 'Salacia'” (Bioorg Med Chem, 2016).

Key:
[1] = Inhibition of rat small intestinal maltase using maltose as substrate incubated for 30 mins by glucose-oxidase method
How it was run: (§1)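 Rat small-intestinal α-glucosidases in 0.1 M maleate buffer (pH 6.0). Test sample dissolved in DMSO, diluted with maleate buffer (10% DMSO in sample solution; 2.5% final). Substrate solution concentrations were maltose 74 mM (maltase), sucrose 74 mM (sucrase) and isomaltose 7.4 mM (isomaltase). Substrate, sample and enzyme were mixed at 37 °C for 30 min, stopped by 2 min boiling, and glucose read by glucose oxidase.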

[2] = molecular target: T1, Sucrase-isomaltase, intestinal (Rattus norvegicus, UniProt P23739); test: Inhibition of rat small intestinal isomaltase using isomaltose as substrate incubated for 30 mins by glucose-oxidase method; how it was run: as §1
Maltase-glucoamylase = Maltase-glucoamylase (Homo sapiens, UniProt O43451); test: Inhibition of human small intestine microsomal maltase using maltose as substrate incubated for 30 mins by glucose-oxidase method
How it was run: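 Enzyme was human small-intestinal microsome in 0.1 M maleate buffer (pH 6.0), with maltose as substrate. Test sample was dissolved in DMSO and diluted in maleate buffer. Sample, substrate and enzyme were incubated at 37 °C for 30 min, stopped by boiling for 2 min, and glucose measured by the glucose-oxidase method.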

[3] = molecular target: T1, Sucrase-isomaltase, intestinal; test: Inhibition of rat small intestinal sucrase using sucrose as substrate incubated for 30 mins by glucose-oxidase method; how it was run: as §1

Maltase-glucoamylase, sequence (O43451 whole entry): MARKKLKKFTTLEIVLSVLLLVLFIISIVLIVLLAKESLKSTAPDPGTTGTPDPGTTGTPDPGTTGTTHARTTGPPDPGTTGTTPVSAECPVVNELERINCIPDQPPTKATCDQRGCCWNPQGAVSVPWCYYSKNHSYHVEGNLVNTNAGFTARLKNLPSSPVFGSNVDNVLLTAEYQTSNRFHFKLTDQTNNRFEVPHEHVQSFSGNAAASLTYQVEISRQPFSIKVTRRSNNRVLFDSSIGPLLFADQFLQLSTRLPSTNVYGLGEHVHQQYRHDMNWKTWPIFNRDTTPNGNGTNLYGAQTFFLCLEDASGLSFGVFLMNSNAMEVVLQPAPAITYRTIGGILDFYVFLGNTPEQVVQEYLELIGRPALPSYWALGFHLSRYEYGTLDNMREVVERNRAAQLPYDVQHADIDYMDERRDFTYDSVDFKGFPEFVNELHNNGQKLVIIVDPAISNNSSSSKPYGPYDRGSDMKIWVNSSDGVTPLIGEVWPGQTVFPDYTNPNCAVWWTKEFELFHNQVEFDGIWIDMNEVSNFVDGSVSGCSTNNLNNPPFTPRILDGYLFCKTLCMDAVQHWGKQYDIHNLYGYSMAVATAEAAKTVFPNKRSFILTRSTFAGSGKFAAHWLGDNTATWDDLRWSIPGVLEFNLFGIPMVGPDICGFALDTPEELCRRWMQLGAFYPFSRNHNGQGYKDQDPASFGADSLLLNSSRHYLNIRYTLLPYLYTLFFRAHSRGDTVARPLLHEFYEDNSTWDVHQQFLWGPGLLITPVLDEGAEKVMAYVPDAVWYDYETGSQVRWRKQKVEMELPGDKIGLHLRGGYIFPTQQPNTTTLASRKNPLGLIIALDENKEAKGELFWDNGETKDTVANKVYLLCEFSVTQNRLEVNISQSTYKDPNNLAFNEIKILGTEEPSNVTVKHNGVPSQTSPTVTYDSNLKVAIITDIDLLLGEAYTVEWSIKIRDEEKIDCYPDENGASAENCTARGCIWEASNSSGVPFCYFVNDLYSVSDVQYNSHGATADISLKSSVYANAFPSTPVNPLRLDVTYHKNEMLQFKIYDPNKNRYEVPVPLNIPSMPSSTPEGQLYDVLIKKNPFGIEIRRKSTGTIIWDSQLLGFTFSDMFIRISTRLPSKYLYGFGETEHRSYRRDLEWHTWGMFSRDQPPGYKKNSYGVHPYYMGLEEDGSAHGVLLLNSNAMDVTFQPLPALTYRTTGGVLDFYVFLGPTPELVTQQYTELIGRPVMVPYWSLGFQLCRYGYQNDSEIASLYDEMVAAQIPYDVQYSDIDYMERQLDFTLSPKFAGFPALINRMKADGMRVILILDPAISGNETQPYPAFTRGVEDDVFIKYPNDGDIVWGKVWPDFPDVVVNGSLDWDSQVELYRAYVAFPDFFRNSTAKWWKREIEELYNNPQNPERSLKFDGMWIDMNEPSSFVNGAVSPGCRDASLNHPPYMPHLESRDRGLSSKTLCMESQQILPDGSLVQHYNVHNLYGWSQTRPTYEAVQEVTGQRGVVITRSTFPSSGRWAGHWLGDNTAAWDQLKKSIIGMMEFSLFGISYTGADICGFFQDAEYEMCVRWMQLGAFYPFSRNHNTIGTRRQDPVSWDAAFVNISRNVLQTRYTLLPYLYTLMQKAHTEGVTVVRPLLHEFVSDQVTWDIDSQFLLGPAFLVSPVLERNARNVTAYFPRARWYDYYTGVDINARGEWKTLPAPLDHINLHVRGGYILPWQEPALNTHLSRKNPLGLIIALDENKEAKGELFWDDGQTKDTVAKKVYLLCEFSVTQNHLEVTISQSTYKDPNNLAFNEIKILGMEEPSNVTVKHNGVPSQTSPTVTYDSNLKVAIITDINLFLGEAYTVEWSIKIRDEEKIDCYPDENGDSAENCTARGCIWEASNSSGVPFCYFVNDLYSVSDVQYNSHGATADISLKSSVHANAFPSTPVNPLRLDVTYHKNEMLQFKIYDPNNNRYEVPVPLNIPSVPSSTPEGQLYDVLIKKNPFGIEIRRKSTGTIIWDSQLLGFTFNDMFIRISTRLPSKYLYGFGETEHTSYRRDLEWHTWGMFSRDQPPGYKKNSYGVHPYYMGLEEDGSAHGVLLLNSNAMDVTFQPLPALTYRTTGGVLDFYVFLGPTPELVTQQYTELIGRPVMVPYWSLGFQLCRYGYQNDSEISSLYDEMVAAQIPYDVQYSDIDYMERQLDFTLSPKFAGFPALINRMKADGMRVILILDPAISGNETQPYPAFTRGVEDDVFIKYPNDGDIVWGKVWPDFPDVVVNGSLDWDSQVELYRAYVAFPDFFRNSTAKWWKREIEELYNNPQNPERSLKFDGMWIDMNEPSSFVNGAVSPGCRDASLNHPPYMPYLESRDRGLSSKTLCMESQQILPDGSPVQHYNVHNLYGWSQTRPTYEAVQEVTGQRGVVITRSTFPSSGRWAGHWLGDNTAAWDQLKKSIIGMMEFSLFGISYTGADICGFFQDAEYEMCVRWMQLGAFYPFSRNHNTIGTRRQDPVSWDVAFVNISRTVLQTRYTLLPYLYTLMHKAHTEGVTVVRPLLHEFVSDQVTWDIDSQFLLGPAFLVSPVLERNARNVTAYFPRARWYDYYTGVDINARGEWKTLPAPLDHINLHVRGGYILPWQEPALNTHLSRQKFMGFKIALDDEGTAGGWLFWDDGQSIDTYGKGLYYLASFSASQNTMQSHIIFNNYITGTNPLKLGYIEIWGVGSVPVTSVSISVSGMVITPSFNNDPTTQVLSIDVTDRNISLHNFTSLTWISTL
T1 sequence (P23739 1-1013 limits assumed): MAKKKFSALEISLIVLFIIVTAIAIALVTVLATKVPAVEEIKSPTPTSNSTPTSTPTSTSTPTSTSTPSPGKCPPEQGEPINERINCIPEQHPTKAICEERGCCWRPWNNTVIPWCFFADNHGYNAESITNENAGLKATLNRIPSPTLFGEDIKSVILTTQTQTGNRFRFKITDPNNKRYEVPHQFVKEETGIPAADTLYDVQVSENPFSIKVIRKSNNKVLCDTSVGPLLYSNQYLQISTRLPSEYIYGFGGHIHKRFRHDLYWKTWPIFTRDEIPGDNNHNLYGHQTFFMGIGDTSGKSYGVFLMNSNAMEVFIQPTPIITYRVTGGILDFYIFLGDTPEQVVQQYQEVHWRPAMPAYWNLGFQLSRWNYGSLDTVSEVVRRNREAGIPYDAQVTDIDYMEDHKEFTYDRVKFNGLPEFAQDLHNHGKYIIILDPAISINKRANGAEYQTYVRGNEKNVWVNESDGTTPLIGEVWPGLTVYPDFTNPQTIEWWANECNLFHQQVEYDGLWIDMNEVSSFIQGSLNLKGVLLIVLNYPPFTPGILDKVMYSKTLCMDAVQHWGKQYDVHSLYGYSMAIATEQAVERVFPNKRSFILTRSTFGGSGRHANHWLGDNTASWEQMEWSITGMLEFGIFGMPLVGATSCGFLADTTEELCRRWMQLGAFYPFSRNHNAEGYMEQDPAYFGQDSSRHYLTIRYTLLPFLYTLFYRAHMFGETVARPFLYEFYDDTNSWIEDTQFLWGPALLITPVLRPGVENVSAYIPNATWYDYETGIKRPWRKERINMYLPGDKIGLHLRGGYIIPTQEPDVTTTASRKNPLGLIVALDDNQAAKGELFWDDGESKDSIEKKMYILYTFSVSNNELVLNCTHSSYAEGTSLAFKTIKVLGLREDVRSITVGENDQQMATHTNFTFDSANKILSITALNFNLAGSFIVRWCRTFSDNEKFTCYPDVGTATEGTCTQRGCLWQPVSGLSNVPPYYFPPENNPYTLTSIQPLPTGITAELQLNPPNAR
T1 sequence (P23739 1014-1841 limits assumed): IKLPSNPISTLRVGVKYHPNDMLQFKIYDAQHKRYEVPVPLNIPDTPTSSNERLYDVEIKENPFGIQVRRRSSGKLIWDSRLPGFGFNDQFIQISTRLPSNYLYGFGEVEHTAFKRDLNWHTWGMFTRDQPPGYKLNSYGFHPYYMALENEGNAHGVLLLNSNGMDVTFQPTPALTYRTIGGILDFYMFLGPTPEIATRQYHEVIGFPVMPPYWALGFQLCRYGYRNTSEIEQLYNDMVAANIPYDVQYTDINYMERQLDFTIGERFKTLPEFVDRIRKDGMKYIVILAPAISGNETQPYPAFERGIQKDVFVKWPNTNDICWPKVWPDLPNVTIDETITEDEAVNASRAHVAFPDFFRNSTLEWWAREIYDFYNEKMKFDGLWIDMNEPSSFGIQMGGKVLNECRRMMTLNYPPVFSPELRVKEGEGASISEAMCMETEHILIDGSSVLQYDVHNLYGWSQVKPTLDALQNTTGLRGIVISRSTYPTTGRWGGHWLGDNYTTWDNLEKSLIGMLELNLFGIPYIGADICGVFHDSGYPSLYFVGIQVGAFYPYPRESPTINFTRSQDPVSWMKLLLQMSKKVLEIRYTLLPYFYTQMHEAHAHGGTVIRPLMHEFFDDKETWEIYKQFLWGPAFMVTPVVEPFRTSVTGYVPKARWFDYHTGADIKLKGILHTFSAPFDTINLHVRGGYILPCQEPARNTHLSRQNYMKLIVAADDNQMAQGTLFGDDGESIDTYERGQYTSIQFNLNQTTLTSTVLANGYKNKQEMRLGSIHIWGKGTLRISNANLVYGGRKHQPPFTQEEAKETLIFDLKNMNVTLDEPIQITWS

Compound	IC50 [1] [nM]	IC50 [2] [nM]	IC50 (Maltase-glucoamylase) [nM]	IC50 [3] [nM]
CO[C@@H](CO)[C@H](O)C[S+]1C[C@@H](O)[C@H](O)[C@H]1CO (some centres undefined)	5300	390	2000	460
CC(C)CO[C@@H](CO)[C@H](O)C[S+]1C[C@@H](O)[C@H](O)[C@H]1CO (some centres undefined)	790	340	690	90
CCCCCCCO[C@@H](CO)[C@H](O)C[S+]1C[C@@H](O)[C@H](O)[C@H]1CO (some centres undefined)	800	250	640	240
O=[N+]([O-])c1ccccc1CO[C@@H](CO)[C@H](O)C[S@@+]1C[C@@H](O)[C@H](O)[C@H]1CO	130	210	150	42
CCCCCCCCCCCCCO[C@@H](CO)[C@H](O)C[S+]1C[C@@H](O)[C@H](O)[C@H]1CO (some centres undefined)	1040	950	1100	1300
OCC(CO)N[C@H]1C[C@](O)(CO)[C@@H](O)[C@H](O)[C@H]1O [VOGLIBOSE]			1300	
CCO[C@@H](CO)[C@H](O)C[S+]1C[C@@H](O)[C@H](O)[C@H]1CO (some centres undefined)		270	960	120
OC[C@@H]1[C@@H](O)[C@H](O)C[S+]1C[C@@H](O)[C@@H](O)CO (some centres undefined)	8000	300	9000	1300
OCCN1C[C@H](O)[C@@H](O)[C@H](O)[C@H]1CO [MIGLITOL]	8200			
CCCCCO[C@@H](CO)[C@H](O)C[S+]1C[C@@H](O)[C@H](O)[C@H]1CO (some centres undefined)		470	1500	500
CC(C)(C)CO[C@@H](CO)[C@H](O)C[S+]1C[C@@H](O)[C@H](O)[C@H]1CO (some centres undefined)	300	280	470	90
O=S(=O)([O-])O[C@@H](CO)[C@H](O)C[S+]1C[C@@H](O)[C@H](O)[C@H]1CO (some centres undefined)	5200	1300		1600
